Assay results gathered from unrelated publications.
Lines come from different studies, so protocols differ.
Organism: Mycolicibacterium smegmatis
Observed: microbial growth

O=C(O)CCCCCC1NC(=O)CS1 (racemic)
MIC90 (MC^2155): 10 µM

CC(C)=CCC/C(C)=C/COCCNC1C2CC3CC(C2)CC1C3 (stereo not drawn)
IC50 (48 h): ~9 µM

NC1C2CC3CC(C2)CC1C3 (stereo not drawn)
IC50 (48 h): > 500 µM

Cc1nc2sc3ccccc3n2c1C(=O)N1CCN(Cc2cn(-c3cccc(Cl)c3)nn2)CC1
IC50 (72 h): 52.7 µM

ON=C1C2CC3CC(C2)CC1C3
IC50 (48 h): > 500 µM

Cc1nc2sc3ccccc3n2c1C(=O)N1CCN(Cc2cn(-c3ccc([N+](=O)[O-])cc3)nn2)CC1
IC50 (72 h): > 128 µM

CO[C@H]1/C=C/O[C@@]2(C)Oc3c(C)c(O)c4c(O)c(c(/C=N/N5CCN(C)CC5)c(O)c4c3C2=O)NC(=O)/C(C)=C\C=C\[C@H](C)[C@H](O)[C@@H](C)[C@@H](O)[C@@H](C)[C@H](OC(C)=O)[C@@H]1C
inhibition zone (disc diffusion; 15 µg/disc): 14 mm

NNC(=O)c1ccncc1
MIC (resazurin; MC^2155; 24 h): 5 µg/mL

CCCc1ccc(-c2c[nH]c(N)n2)cc1
MIC (ATCC700084 MC^2155; 48 h): 200 µM

Cc1nc2sc3ccccc3n2c1C(=O)N1CCN(CCn2cc(-c3ccc(C(C)(C)C)cc3)nn2)CC1
IC50 (72 h): 34.6 µM

O=C(N/N=C/c1ccc([N+](=O)[O-])o1)c1ccc(O)cc1
MIC90 (ATCC14468): > 1000 µg/mL

CCc1ccc(-c2c[nH]c(N)n2)cc1
MIC (ATCC700084 MC^2155; 48 h): 100 µM
